Assay results from ChEMBL document CHEMBL5674882, “Benzolactam-related compounds promote apoptosis of HIV-infected human cells via protein kinase C-induced HIV latency reversal” (J Biol Chem, 2019).
Calls of active or inactive are those of the source. The rule behind the calls is not given here.

What was measured:
[1] = target: T1, Protein kinase C (PKC) (Homo sapiens) (UniProt O94806+P41743+P17252+P05129+Q05655+P05771+Q05513+Q02156+P24723+Q15139+Q04759); assay: Activation of PKC in human J-Lat 6.3 cells infected with latent HIV-1 assessed as reversal of HIV-1 latency by measuring increase of GFP-positive cells at 10 uM in presence of PKC alpha/beta inhibitor Go-6976 incubated for 24 hrs by flow cytometry; assay type: cell-based
Method in brief: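 J-Lat 6.3 cells pretreated 3 h with a PKC inhibitor: Gö 6983 1 µM, Gö 6976 1 µM, GF 109203X 1 µM, PKCθ/δ inhibitor 10 µM, or Rottlerin 1 µM. Then exposed to 10 µM compound for 24 h; GFP-positive cells counted by flow cytometry. Mean ± S.D.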

[2] = Toxicity in human A3.01 cells assessed as reduction in cell viability after 48 hrs by WST8 assay; assay type: cell-based
Method in brief: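 Parental, uninfected lines (A3.01 for ACH-2, U937 for U1) at 5 × 10^5 cells/ml cultured with or without drug. Viable cells read at 48 h (day 2) and expressed as % of untreated control. CC50 taken as the concentration lowering viability by 50%.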

U-937 = assay: Induction of apoptosis in human U-937 cells assessed as caspase-3 activation at 1 uM incubated for 24 hrs by flow cytometry; assay type: functional
Method in brief: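 Cells fixed in 1% paraformaldehyde, permeabilized, stained 30 min on ice with anti-active caspase-3 mAb, and analysed by flow cytometry. Three independent experiments.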

CD4+ T cell = assay: Induction of apoptosis in CCL19-induced human CD4+ T-cells infected with latent HIV-1 assessed as caspase-3 activation at 1 uM incubated for 48 hrs by FACS; assay type: functional, cell-based
Method in brief: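 Latency model: healthy-donor CD4+ T-cells given 100 nM CCL19 for 2 days, infected with HIV-1 NL4-3, kept 5 days in IL-2. Stimulated 2 days with 1 µM drug or 100 nM PMA plus 2 µM ionomycin. Cells fixed and permeabilized, co-stained with anti-p24 and anti-active caspase-3 mAbs; active caspase-3 read by flow cytometry separately in p24+ and p24− cells. Two donors.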

U1 [3] = assay: Induction of apoptosis in human U1 cells at 1 uM after 48 hrs by PI/annexin-V staining based flow cytometry; assay type: functional
[4] = Toxicity in human CD4+ T-cells assessed as increase in ratio of CD25+ cells incubated for 24 hrs by flow cytometry; assay type: cell-based; conditions: cd4+ t cell
Method in brief: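 Primary CD4+ T-cells from healthy donors treated with drug for 24 h. Cells stained with anti-CD25 and anti-CD69 antibodies (plus CD3, CD4, HLA-DR) for 30 min on ice, then marker-positive proportions quantified by flow cytometry.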

[5] = target: T1, Protein kinase C (PKC) (Homo sapiens); assay: Activation of PKC in CCL19-induced human CD4+ T-cells infected with latent HIV-1 assessed as reversal of HIV-1 latency by measuring increase in p24 antigen level at 1 uM incubated for 48 hrs by chemiluminescent enzyme immunoassay; assay type: cell-based; conditions: CD4+ T cell, filed as activator
U1 [6] = assay: Induction of apoptosis in human U1 cells at 1 uM incubated for 48 hrs after pre-incubated for 2 hrs with 20 uM caspase inhibitor Q-VD-Oph by propidium iodide/annexin-V staining based flow cytometry relative to compound alone control; assay type: functional; design: scale not given: the % may be the effect or the level left
Method in brief: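 ACH-2 or U1 cells pretreated 2 h with 20 µM pan-caspase inhibitor Q-VD-Oph, then exposed to 1 µM compound for 48 h. Annexin-V/PI staining by flow cytometry; apoptotic proportions compared with and without Q-VD-Oph. Mean ± S.D.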

Protein kinase C (PKC) = assay: (§1) Activation of PKC in human ACH-2 cells infected with latent HIV-1 assessed as reversal of HIV-1 latency by measuring increase in p24 antigen level incubated for 48 hrs by chemiluminescent enzyme immunoassay; assay type: cell-based; conditions: ach-2 cell line
[7] = target: T1, Protein kinase C (PKC) (Homo sapiens); assay: as §1; assay type: cell-based; conditions: ACH-2 cell line, filed as activator
[8] = target: T1, Protein kinase C (PKC) (Homo sapiens); assay: Activation of PKC in human ACH-2 cells infected with latent HIV-1 assessed as reversal of HIV-1 latency by measuring increase in p24 antigen level at 1 to 10000 nM incubated for 48 hrs by chemiluminescent enzyme immunoassay; assay type: cell-based; conditions: ACH-2 cell line, filed as activator, dose 1-10000 nM
Method in brief: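 ACH-2 or U1 cells (5 × 10^5 cells/ml) incubated 48 h with graded drug concentrations. Supernatant p24 antigen measured by automated chemiluminescent immunoassay. EC50 calculated taking the maximum response with excess PMA as 100%. Means ± S.D. of three independent experiments.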

[9] = Toxicity in human CD4+ T-cells assessed as elevation of supernatant cytokine concentrations of IFNgamma incubated for 24 hrs in presence of JQ1 by bead-based immunoassay; conditions: cd4+ t cell
Method in brief: (§2)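 Purified CD4+ T-cells from healthy donors treated 24 h with 1 μm drug, 1 μm JQ1, or the combination. IL-2, IL-5, IL-6, IL-13, TNFα and IFN-γ in supernatants measured by flow-cytometry bead-based Th1/Th2 immunoassay. Run in duplicate.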

[10] = target: T1, Protein kinase C (PKC) (Homo sapiens); assay: Synergistic activation of PKC in human U1 cells infected with latent HIV-1 assessed as reversal of HIV-1 latency by measuring increase in p24 antigen level at 50 nM incubated for 48 hrs in presence of 100 nM JQ1 by chemiluminescent enzyme immunoassay relative to compound alone; assay type: cell-based; conditions: filed as activator
Method in brief: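 U1 cells at 5 × 10^5 cells/ml incubated 48 h with test agent alone or plus 100 nm JQ1. Supernatant p24 antigen quantified by automated immunoassay. Fold reactivation computed versus the same agent without JQ1. Mean ± S.D. of three independent experiments.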

[11] = target: T1, Protein kinase C (PKC) (Homo sapiens); assay: Activation of PKC in human J-Lat 10.6 cells infected with latent HIV-1 assessed as reversal of HIV-1 latency by measuring increase of GFP-positive cells at 100 to 400 nM in presence of 1 uM SAHA incubated for 24 hrs by flow cytometry; assay type: cell-based; conditions: filed as activator, dose 100-400 nM
[12] = target: T1, Protein kinase C (PKC) (Homo sapiens); assay: Activation of PKC in human J-Lat 10.6 cells infected with latent HIV-1 assessed as reversal of HIV-1 latency by measuring increase of GFP-positive cells at 100 to 400 nM in presence of 10 nM Panobinostat incubated for 24 hrs by flow cytometry; assay type: cell-based; conditions: filed as activator, dose 100-400 nM
ACH-2 cell line = assay: Induction of apoptosis in human ACH-2 cells at 1 uM incubated for 48 hrs by propidium iodide/annexin-V staining based flow cytometry (reference value: 3.16%); assay type: functional
[13] = target: T1, Protein kinase C (PKC) (Homo sapiens); assay: Synergistic activation of PKC in CD4+ T-cells purified from HIV-infected patient assessed as increase in transcription of HIV mRNA at 1 uM incubated for 24 hrs in presence of 1 uM JQ1 by qRT-PCR method; assay type: cell-based; conditions: CD4+ T cell, filed as activator
Method in brief: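 CD4+ T-cells purified from PBMC of patients on cART for at least 5 years with plasma viral load <20 copies/ml. Cells plated at 2.5 × 10^6 cells/ml and treated 24 h, alone or with 1 μm JQ1. Intracellular HIV RNA measured by qRT-PCR against a plasmid standard curve, normalised per ng input RNA, relative to untreated cells. Synergy assessed by Bliss independence model.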

[14] = Toxicity in human CD4+ T-cells assessed as elevation of supernatant cytokine concentrations of IL-2 incubated for 24 hrs in presence of JQ1 by bead-based immunoassay; conditions: cd4+ t cell; method in brief: as §2

In the case of CCCCCCCCCCc1ccc2c(c1)N(C)[C@@H](C(C)C)C(=O)N[C@H](CO)C2, the Activity [1] is reported as “inactive”, the CC50 at 48 h [2] is reported as 21.1 µM and the Activity (U-937) is reported as 0.5%. The Activity (CD4+ T cell) was “Active”, the Activity (U1 [3]) was 30.4% and the Activity [4] was “Non-Toxic”. The Activity [5] was “Active”, the Activity (U1 [6]) was 20% and the EC50 (Protein kinase C (PKC)) was 0.025 µM. For the same compound, the Activity [7] was “Dose-Dependent Effect”, the Activity [8] was “Active” and the Activity [9] was “Non-Toxic”. For the same compound, the fold change (FC) [10] was 4.5, the Activity [11] was “Active” and the Activity [12] was “Active”. The Activity (ACH-2 cell line) was 58%, the fold change (FC) [13] was 13.2 and the Activity [14] was “Non-Toxic”.
